Measurements as given in ChEMBL document CHEMBL1806390, “Synthesis and biological evaluation of naphthyl phenyl ethers (NPEs) as novel nonnucleoside HIV-1 reverse transcriptase inhibitors” (Bioorg Med Chem, 2011).

How the values were obtained:
[1] = test system: Human immunodeficiency virus 1; assay: Antiviral activity against 0.06 MOI Human immunodeficiency virus 1 IIIB infected in C8166 cells assessed as reduction in virus-induced cytopathic effect after 3 days by syncytium reduction assay; format: functional, organism-based; details: C8166, 72 h
Summary of the method: (§1)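 C8166 cells (4 × 10^5/mL) infected at MOI 0.06 in presence of serial compound dilutions; AZT as drug control. Cultured 3 days at 37 °C, syncytia (multinucleated giant cells) counted under inverted microscope; EC50 = concentration blocking syncytium formation by 50%. Mean of at least two separate experiments.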

[2] = test system: Human immunodeficiency virus 1; assay: Antiviral activity against 0.06 MOI Human immunodeficiency virus 1 IIIB A17 harboring reverse transcriptase K103N and Y181C double mutant infected in C8166 cells assessed as reduction in virus-induced cytopathic effect after 3 days by syncytium reduction assay; format: functional, organism-based; details: Human immunodeficiency virus 1, IIIB A17, C8166, 72 h
Summary of the method: as §1, with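 “infected with HIV-1 IIIB A17 (K103N+Y181C)” for “infected”, “graded” for “serial”, “concentrations;” for “dilutions;”, “AZT” for “AZT as”, “as” for “=”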

[3] = test system: Human immunodeficiency virus 2; assay: Antiviral activity against Human immunodeficiency virus 2 ROD infected in C8166 cells assessed as reduction in virus-induced cytopathic effect after 3 days by syncytium reduction assay; format: functional, organism-based; details: Human immunodeficiency virus 2, ISOLATE ROD, C8166, 72 h; summary of the method: as §1
[4] = Cytotoxicity against human C8166 cells by MTT assay; format: cell-based
Summary of the method: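 MTT colorimetric assay on C8166 cells, absorbance read at 570/630 nm; CC50 (concentration reducing viable cells by 50%) taken from dose-response curve. Mean of at least two separate experiments.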

[5] = Selectivity index, ratio of CC50 for human C8166 cells to EC50 for wild type HIV1 IIIB infected in C8166 cells; format: toxicity, cell-based; details: read-out: Ratio CC50/EC50
Summary of the method: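 SI computed as CC50 (MTT, C8166 cells) divided by EC50 against HIV-1 IIIB from syncytium reduction in C8166 cells at MOI 0.06, 3 days at 37 °C.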

Question: Which results are given for Cc1cc(S(N)(=O)=O)ccc1NC(=O)COc1ccc(F)cc1Oc1cccc2ccccc12?
Answer: EC50 [1]: 0.137 µM; EC50 [2]: 1.68 µM; EC50 [3]: 17 µM; CC50 [4]: 33.1 µM; selectivity ratio [5]: 240

Question: Which EC50 [1] does the source give for Cc1cc(S(N)(=O)=O)ccc1NC(=O)COc1ccc(F)cc1Oc1ccc2ccccc2c1 here?
Answer: The EC50 was 0.0455 µM.

Question: What about the EC50 [2] of the same compound?
Answer: Its EC50 is 3.29 µM.

Question: What about the EC50 [3] of the same compound?
Answer: Its EC50 is 96.6 µM.

Question: And the CC50 [4]?
Answer: The CC50 was 68.5 µM.

Question: And the selectivity ratio [5]?
Answer: Its selectivity ratio is 1510.

Question: With Cc1cc(S(N)(=O)=O)ccc1NC(=O)COc1ccc(Cl)cc1Oc1ccc2ccccc2c1 as the compound, how does the EC50 [1] read?
Answer: The EC50 was 0.0791 µM.

Question: What about the EC50 [2] of the same compound?
Answer: The EC50 was 1.79 µM.

Question: What about the EC50 [3] of the same compound?
Answer: Its EC50 is 27.3 µM.

Question: What about the CC50 [4] of the same compound?
Answer: Its CC50 is 119 µM.

Question: What about the selectivity ratio [5] of the same compound?
Answer: The selectivity ratio was 1500.

Question: What does the source list for Cc1cc(S(N)(=O)=O)ccc1NC(=O)COc1ccc(Cl)cc1Oc1ccc2cc(Br)ccc2c1?
Answer: EC50 [1]: 0.244 µM; EC50 [2]: 2.49 µM; EC50 [3]: 20 µM; CC50 [4]: 31.3 µM; selectivity ratio [5]: 128

Question: Which EC50 [1] does the source give for Cc1cc(S(N)(=O)=O)ccc1NC(=O)COc1ccc(Cl)cc1Oc1ccc2ccccc2c1Cl here?
Answer: Its EC50 is 0.169 µM.

Question: And the EC50 [2]?
Answer: Its EC50 is 1.73 µM.

Question: And the EC50 [3]?
Answer: Its EC50 is 13.3 µM.

Question: What about the CC50 [4] of the same compound?
Answer: Its CC50 is 40.7 µM.

Question: What about the selectivity ratio [5] of the same compound?
Answer: Its selectivity ratio is 241.

Question: Which EC50 [1] does the source give for Cc1cc(S(N)(=O)=O)ccc1NC(=O)COc1ccc(Cl)cc1Oc1ccc2ccccc2c1Br here?
Answer: The EC50 was 0.0879 µM.

Question: What about the EC50 [2] of the same compound?
Answer: The EC50 was 1.34 µM.

Question: What about the EC50 [3] of the same compound?
Answer: Its EC50 is 137 µM.

Question: What about the CC50 [4] of the same compound?
Answer: Its CC50 is 48.1 µM.

Question: What about the selectivity ratio [5] of the same compound?
Answer: Its selectivity ratio is 547.

Question: Which EC50 [1] does the source give for Cc1cc(S(N)(=O)=O)ccc1NC(=O)COc1ccc(F)cc1Oc1cc2ccccc2cc1C here?
Answer: The EC50 was 0.14 µM.

Question: And the EC50 [2]?
Answer: Its EC50 is 1.09 µM.

Question: What about the EC50 [3] of the same compound?
Answer: Its EC50 is 126 µM.

Question: And the CC50 [4]?
Answer: The CC50 was 66.9 µM.

Question: What about the selectivity ratio [5] of the same compound?
Answer: The selectivity ratio was 476.

Question: Which EC50 [1] does the source give for Cc1cc(S(N)(=O)=O)ccc1NC(=O)COc1ccc(F)cc1Oc1ccc2cc(Br)ccc2c1 here?
Answer: Its EC50 is 0.181 µM.

Question: What about the EC50 [2] of the same compound?
Answer: The EC50 was 1.77 µM.

Question: And the EC50 [3]?
Answer: The EC50 was 96 µM.

Question: And the CC50 [4]?
Answer: Its CC50 is over 358 µM.

Question: What about the selectivity ratio [5] of the same compound?
Answer: Its selectivity ratio is over 1970.

Question: Which EC50 [1] does the source give for Cc1cc(S(N)(=O)=O)ccc1NC(=O)COc1ccc(F)cc1Oc1ccc2ccccc2c1C here?
Answer: The EC50 was 0.183 µM.

Question: What about the EC50 [2] of the same compound?
Answer: Its EC50 is 1.15 µM.

Question: What about the EC50 [3] of the same compound?
Answer: The EC50 was 26.4 µM.

Question: And the CC50 [4]?
Answer: Its CC50 is 56.1 µM.

Question: What about the selectivity ratio [5] of the same compound?
Answer: The selectivity ratio was 306.

Question: What does the source list for Cc1cc(S(N)(=O)=O)ccc1NC(=O)COc1ccc(F)cc1Oc1ccc2ccccc2c1Br?
Answer: EC50 [1]: 0.0858 µM; EC50 [2]: 1.59 µM; EC50 [3]: 6.17 µM; CC50 [4]: 39.5 µM; selectivity ratio [5]: 460

Question: Which EC50 [1] does the source give for Cc1cc(S(N)(=O)=O)ccc1NC(=O)COc1ccc(F)cc1Oc1ccc2cc(C#N)ccc2c1 here?
Answer: Its EC50 is 0.0388 µM.

Question: What about the EC50 [2] of the same compound?
Answer: The EC50 was 1.02 µM.

Question: And the EC50 [3]?
Answer: Its EC50 is 166 µM.

Question: What about the CC50 [4] of the same compound?
Answer: The CC50 was over 396 µM.

Question: What about the selectivity ratio [5] of the same compound?
Answer: Its selectivity ratio is over 10200.

Question: What does the source list for Cc1cc(S(N)(=O)=O)ccc1NC(=O)COc1ccc(F)cc1Oc1ccc2ccccc2c1Cl?
Answer: EC50 [1]: 0.186 µM; EC50 [2]: 3.09 µM; EC50 [3]: 136 µM; CC50 [4]: 47.1 µM; selectivity ratio [5]: 254

Question: What does the source list for Cc1cc(S(N)(=O)=O)ccc1NC(=O)COc1ccc(F)cc1Oc1ccc2cc(Br)ccc2c1Cl?
Answer: EC50 [1]: 0.1 µM; EC50 [2]: 1.2 µM; EC50 [3]: 11.5 µM; CC50 [4]: 195 µM; selectivity ratio [5]: 1950

Question: Which EC50 [1] does the source give for Cc1cc(S(N)(=O)=O)ccc1NC(=O)COc1ccc(Cl)cc1Oc1ccc2cc(C#N)ccc2c1 here?
Answer: Its EC50 is 0.117 µM.

Question: What about the EC50 [2] of the same compound?
Answer: Its EC50 is 2.33 µM.

Question: And the EC50 [3]?
Answer: Its EC50 is over 383 µM.

Question: And the CC50 [4]?
Answer: Its CC50 is over 383 µM.

Question: What about the selectivity ratio [5] of the same compound?
Answer: Its selectivity ratio is over 3290.

Question: What does the source list for Cc1cc(S(N)(=O)=O)ccc1NC(=O)COc1ccc(F)cc1Oc1ccc2cc(C#N)ccc2c1Br?
Answer: EC50 [1]: 0.0046 µM; EC50 [2]: 0.82 µM; EC50 [3]: 4.4 µM; CC50 [4]: 35.3 µM; selectivity ratio [5]: 7670

Question: With Cc1cc(S(N)(=O)=O)ccc1NC(=O)COc1ccc(F)cc1Oc1ccc2cc(C#N)ccc2c1Cl as the compound, how does the EC50 [1] read?
Answer: Its EC50 is 0.00472 µM.

Question: And the EC50 [2]?
Answer: Its EC50 is 0.54 µM.

Question: And the EC50 [3]?
Answer: The EC50 was 235 µM.

Question: And the CC50 [4]?
Answer: Its CC50 is 39.7 µM.

Question: What about the selectivity ratio [5] of the same compound?
Answer: The selectivity ratio was 8410.

Question: What does the source list for Cc1cc(S(N)(=O)=O)ccc1NC(=O)COc1ccc(F)cc1Oc1c(C)cc2ccccc2c1Cl?
Answer: EC50 [1]: 0.198 µM; EC50 [2]: 1.39 µM; EC50 [3]: 18.8 µM; CC50 [4]: 55.6 µM; selectivity ratio [5]: 280

Question: With Cc1cc(S(N)(=O)=O)ccc1NC(=O)COc1ccc(F)cc1Oc1ccc2cccc(F)c2c1 as the compound, how does the EC50 [1] read?
Answer: The EC50 was 0.0924 µM.

Question: And the EC50 [2]?
Answer: The EC50 was 1.45 µM.

Question: And the EC50 [3]?
Answer: Its EC50 is 66.3 µM.

Question: And the CC50 [4]?
Answer: The CC50 was 171 µM.

Question: And the selectivity ratio [5]?
Answer: The selectivity ratio was 1850.

Question: Which EC50 [1] does the source give for Cc1cc(S(N)(=O)=O)ccc1NC(=O)COc1ccc(Cl)cc1Oc1c(C)cc2ccccc2c1Cl here?
Answer: Its EC50 is 0.0731 µM.

Question: And the EC50 [2]?
Answer: Its EC50 is 1.07 µM.

Question: What about the EC50 [3] of the same compound?
Answer: Its EC50 is 3 µM.

Question: What about the CC50 [4] of the same compound?
Answer: Its CC50 is 42.6 µM.

Question: And the selectivity ratio [5]?
Answer: Its selectivity ratio is 583.

Question: Which results are given for Cc1cc(S(N)(=O)=O)ccc1NC(=O)COc1ccc(Cl)cc1Oc1cc2ccccc2cc1C?
Answer: EC50 [1]: 0.0584 µM; EC50 [2]: 0.76 µM; EC50 [3]: 20.7 µM; CC50 [4]: 76.7 µM; selectivity ratio [5]: 1310

Question: With Cc1cc(S(N)(=O)=O)ccc1NC(=O)COc1ccc(Cl)cc1C(=O)c1cc(Cl)cc(C#N)c1 as the compound, how does the EC50 [1] read?
Answer: The EC50 was 0.00068 µM.

Question: What about the EC50 [2] of the same compound?
Answer: Its EC50 is 0.00138 µM.

Question: What about the EC50 [3] of the same compound?
Answer: Its EC50 is 2.18 µM.

Question: And the CC50 [4]?
Answer: Its CC50 is over 386 µM.

Question: What about the selectivity ratio [5] of the same compound?
Answer: The selectivity ratio was over 567000.

Question: Which results are given for Cc1cn([C@H]2C[C@H](N=[N+]=[N-])[C@@H](CO)O2)c(=O)[nH]c1=O [ZIDOVUDINE]?
Answer: EC50 [1]: 0.0106 µM; EC50 [2]: 0.00812 µM; EC50 [3]: 0.129 µM; CC50 [4]: 5600 µM; selectivity ratio [5]: 529000
